Experiment [1] deals with Aspergillus fumigatus. The experiment is described as follows: Antifungal activity against Aspergillus fumigatus up to 30 uM after 48 hrs. It counts as functional, organism-based.
Experiment [2] relates to Staphylococcus aureus. The experiment is described as follows: Antibacterial activity against methicillin-resistant Staphylococcus aureus up to 30 uM after 24 hrs. It counts as functional, organism-based.
Experiment [3] has as its system Klebsiella pneumoniae. The experiment is described as follows: Antibacterial activity against Klebsiella pneumoniae up to 30 uM after 24 hrs. It counts as functional, organism-based.
Experiment [4] deals with Radical scavenging activity. The experiment is described as follows: Antioxidant activity assessed as DPPH free radical scavenging activity after 30 mins. Format: functional. The method, boiled down: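 Test samples taken up as 10 mM DMSO stocks, dissolved in 2-propanol. 50 μL of sample, or 2-propanol vehicle as negative control, mixed with 150 μL DPPH in 2-propanol (40 uM). Shaken, stood 30 min, absorbance read at 520 nm. Percent inhibition computed against control wells. Triplicates. IC50 taken as the concentration scavenging 50% of DPPH radicals. Ascorbic acid as positive control.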
For orientation: The DPPH test is a chemical assay of radical scavenging.

In experiment [5] the test system is Radical scavenging activity. The experiment is described as follows: Antioxidant activity assessed as DPPH free radical scavenging activity up to 30 uM after 30 mins. It counts as functional. The method, boiled down: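 Samples from 10 mM DMSO stocks were diluted in 2-propanol and mixed with DPPH in 2-propanol (40 uM solution as added). Controls were ascorbic acid (positive) and 2-propanol vehicle (negative). Plates were shaken and left for 30 min, then absorbance was read at 520 nm. Percent inhibition was calculated against control wells, in triplicate. IC50 is the concentration scavenging 50% of DPPH radicals.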

The structures appear in SMILES notation. Activity calls are given as the source filed them. The calls are words filed in the database; no cut-off is given here.

As a reminder, the IC50 is the concentration that gives 50% inhibition.

In the case of `COc1cc(C)c(Oc2cc(C)cc(O)c2O)c(O)c1`, the result in experiment [1], in experiment [2] and in experiment [3] was inactive. Also, the IC50 in experiment [4] is 11.6 µM.

Regarding `COc1cc(C)c(Oc2cc(C)cc(OC)c2O)c(O)c1`, the result in experiment [1], in experiment [2] and in experiment [3] was inactive. In addition, in experiment [4], the concentration for half-maximal inhibition (IC50) was 7.9 µM.

Consider `COc1cc(C2=CC(=O)[C@@](C)(c3ccc(O)c(OC)c3)C2=O)ccc1O`, for which the result in experiment [1], in experiment [2], in experiment [3] and in experiment [5] was inactive.

With `O=C1O[C@H]([C@@H](O)CO)C(O)=C1O` [ASCORBIC ACID], the IC50 in experiment [4] was determined as 5.6 µM.

As to `COc1cc(C)c(Oc2cc(C)cc(O)c2)c(O)c1`, the outcome in experiment [1], in experiment [2], in experiment [3] and in experiment [5] was inactive.

(Values after ChEMBL document CHEMBL2151035, “Diarylcyclopentendione metabolite obtained from a Preussia typharum isolate procured using an unconventional cultivation approach” (J Nat Prod, 2012).)
